In ChEMBL document CHEMBL1759915, “Synthesis and anticancer effects of some novel pyrazolo[3,4-d]pyrimidine derivatives by generating reactive oxygen species in human breast adenocarcinoma cells” (Eur J Med Chem, 2011):
≈ marks a conversion by molar mass, not a printed value.

Columns and labels:
[1] = tested on: MCF7; test: Decrease in CAT level in human MCF7 cells; assay type: functional, cell-based
[2] = tested on: MCF7; test: Effect on RNA level in human MCF7 cells assessed per 10 '6 cells at 5 ug/ml after 24 hrs (reference value: 11.50 +/- 0.70 ug/10^6 cells); assay type: functional
Procedure, shortened: (§1)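 After 24 h exposure of MCF-7 cells to compound at 2, 5, 10 or 20 µg/ml at 37 °C, nucleic acids were precipitated from cell homogenates. DNA was extracted and assayed by the Zhou et al. method, and RNA by a kit-derived procedure. Results given per 10⁶ cells as means ± S.E. of four experiments versus untreated control.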

[3] = tested on: MCF7; test: Effect on glutathione level in human MCF7 cells assessed per mg protein at 5 ug/ml by Ellman method after 24 hrs (reference value: 39.82 +/- 4.20 nmol/mg of protein); assay type: functional
[4] = tested on: MCF7; test: Effect on CAT level in human MCF7 cells assessed per mg protein at 2 ug/ml after 24 hrs (reference value: 7.90+/- 0.67 U/mg of protein); assay type: functional
[5] = tested on: MCF7; test: Effect on DNA level in human MCF7 cells assessed per 10 '6 cells at 20 ug/ml after 24 hrs (reference value: 6.80 +/- 0.70 ug/10^6 cells); assay type: functional; procedure, shortened: as §1
[6] = tested on: MCF7; test: Effect on hydrogen peroxide level in human MCF7 cells assessed per mg protein at 20 ug/ml by Wolf's method after 24 hrs (reference value: 12.50 +/- 1.54 nmol/mg of protein); assay type: functional
[7] = tested on: MCF7; test: Effect on DNA level in human MCF7 cells assessed per 10 '6 cells at 5 ug/ml after 24 hrs (reference value: 6.80 +/- 0.70 ug/10^6 cells); assay type: functional; procedure, shortened: as §1
[8] = tested on: MCF7; test: Effect on glutathione level in human MCF7 cells assessed per mg protein at 20 ug/ml by Ellman method after 24 hrs (reference value: 39.82 +/- 4.20 nmol/mg of protein); assay type: functional
[9] = tested on: MCF7; test: Effect on SOD level in human MCF7 cells assessed per mg protein at 20 ug/ml after 24 hrs (reference value: 27.61+/- 3.72 U/mg of protein); assay type: functional
[10] = tested on: MCF7; test: Decrease in glutathione level in human MCF7 cells; assay type: functional, cell-based
[11] = tested on: MCF7; test: Effect on DNA level in human MCF7 cells assessed per 10 '6 cells at 2 ug/ml after 24 hrs (reference value: 6.80 +/- 0.70 ug/10^6 cells); assay type: functional; procedure, shortened: as §1
[12] = tested on: MCF7; test: Effect on SOD level in human MCF7 cells assessed per mg protein at 2 ug/ml after 24 hrs (reference value: 27.61+/- 3.72 U/mg of protein); assay type: functional
[13] = tested on: MCF7; test: Effect on RNA level in human MCF7 cells assessed per 10 '6 cells at 10 ug/ml after 24 hrs (reference value: 11.50 +/- 0.70 ug/10^6 cells); assay type: functional; procedure, shortened: as §1
[14] = tested on: MCF7; test: Antiproliferative activity against human MCF7 cells after 24 hrs by MTT assay; assay type: functional, cell-based; details: for IC50: MCF7, 24 h
Procedure, shortened: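 MCF-7 cells (DMEM, 10% heat-inactivated FCS, penicillin/streptomycin, 37 °C, 5% CO2) plated at 0.65 × 10⁵ cells/well and given 24 h to attach. Exposed to compound or cisplatin at 2, 5, 10 or 20 µg/ml for 24 h at 37 °C. MTT added for 4 h, formazan dissolved in DMSO, absorbance read at 570 nm. Viability taken relative to untreated cells and IC50 derived.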

[15] = tested on: MCF7; test: Effect on glutathione level in human MCF7 cells assessed per mg protein at 10 ug/ml by Ellman method after 24 hrs (reference value: 39.82 +/- 4.20 nmol/mg of protein); assay type: functional
[16] = tested on: MCF7; test: Effect on glutathione peroxidase level in human MCF7 cells assessed per mg protein at 5 ug/ml after 24 hrs (reference value: 11.20 +/- 1.36 U/mg of protein); assay type: functional
[17] = tested on: MCF7; test: Decrease in glutathione peroxidase level in human MCF7 cells; assay type: functional, cell-based
[18] = tested on: MCF7; test: Increase in SOD level in human MCF7 cells; assay type: functional, cell-based
[19] = tested on: MCF7; test: Effect on RNA level in human MCF7 cells assessed per 10 '6 cells at 20 ug/ml after 24 hrs (reference value: 11.50 +/- 0.70 ug/10^6 cells); assay type: functional; procedure, shortened: as §1
[20] = tested on: MCF7; test: Effect on hydrogen peroxide level in human MCF7 cells assessed per mg protein at 10 ug/ml by Wolf's method after 24 hrs (reference value: 12.50 +/- 1.54 nmol/mg of protein); assay type: functional
[21] = tested on: MCF7; test: Effect on DNA level in human MCF7 cells assessed per 10 '6 cells at 10 ug/ml after 24 hrs (reference value: 6.80 +/- 0.70 ug/10^6 cells); assay type: functional; procedure, shortened: as §1
[22] = tested on: MCF7; test: Decrease in DNA level in human MCF7 cells assessed per 10 '6 cells after 24 hrs relative to control; assay type: functional, cell-based; procedure, shortened: as §1
[23] = tested on: MCF7; test: Increase in hydrogen peroxide level in human MCF7 cells; assay type: functional, cell-based
[24] = tested on: MCF7; test: Effect on hydrogen peroxide level in human MCF7 cells assessed per mg protein at 5 ug/ml by Wolf's method after 24 hrs (reference value: 12.50 +/- 1.54 nmol/mg of protein); assay type: functional
[25] = tested on: MCF7; test: Effect on CAT level in human MCF7 cells assessed per mg protein at 5 ug/ml after 24 hrs (reference value: 7.90+/- 0.67 U/mg of protein); assay type: functional
[26] = tested on: MCF7; test: Effect on CAT level in human MCF7 cells assessed per mg protein at 20 ug/ml after 24 hrs (reference value: 7.90+/- 0.67 U/mg of protein); assay type: functional
[27] = tested on: MCF7; test: Effect on glutathione peroxidase level in human MCF7 cells assessed per mg protein at 2 ug/ml after 24 hrs (reference value: 11.20 +/- 1.36 U/mg of protein); assay type: functional
[28] = tested on: MCF7; test: Effect on glutathione level in human MCF7 cells assessed per mg protein at 2 ug/ml by Ellman method after 24 hrs (reference value: 39.82 +/- 4.20 nmol/mg of protein); assay type: functional
[29] = tested on: MCF7; test: Effect on SOD level in human MCF7 cells assessed per mg protein at 5 ug/ml after 24 hrs (reference value: 27.61+/- 3.72 U/mg of protein); assay type: functional
[30] = tested on: MCF7; test: Effect on glutathione peroxidase level in human MCF7 cells assessed per mg protein at 20 ug/ml after 24 hrs (reference value: 11.20 +/- 1.36 U/mg of protein); assay type: functional
[31] = tested on: MCF7; test: Decrease in RNA level in human MCF7 cells assessed per 10 '6 cells after 24 hrs relative to control; assay type: functional, cell-based; procedure, shortened: as §1
[32] = tested on: MCF7; test: Effect on RNA level in human MCF7 cells assessed per 10 '6 cells at 2 ug/ml after 24 hrs (reference value: 11.50 +/- 0.70 ug/10^6 cells); assay type: functional; procedure, shortened: as §1
[33] = tested on: MCF7; test: Effect on CAT level in human MCF7 cells assessed per mg protein at 10 ug/ml after 24 hrs (reference value: 7.90+/- 0.67 U/mg of protein); assay type: functional
[34] = tested on: MCF7; test: Effect on hydrogen peroxide level in human MCF7 cells assessed per mg protein at 2 ug/ml by Wolf's method after 24 hrs (reference value: 12.50 +/- 1.54 nmol/mg of protein); assay type: functional
[35] = tested on: MCF7; test: Effect on SOD level in human MCF7 cells assessed per mg protein at 10 ug/ml after 24 hrs (reference value: 27.61+/- 3.72 U/mg of protein); assay type: functional
[36] = tested on: MCF7; test: Effect on glutathione peroxidase level in human MCF7 cells assessed per mg protein at 10 ug/ml after 24 hrs (reference value: 11.20 +/- 1.36 U/mg of protein); assay type: functional

SMILES | Activity [1] | Activity [2] | Activity [3] | Activity [4] | Activity [5] | Activity [6] | Activity [7] | Activity [8] | Activity [9] | Activity [10] | Activity [11] | Activity [12] | Activity [13] | Activity [14] | IC50 [14] | Activity [15] | Activity [16] | Activity [17] | Activity [18] | Activity [19] | further results
COCCSc1ncnc2c1cnn2-c1nc(C)nc2sc3c(c12)-c1ccccc1CC3 | Dose-dependent effect | 5.72 µg/10^6 cells | 20.95 nmol | 3.9 U/mg protein | 2.5 µg/10^6 cells | 66.8 nmol | 3.44 µg/10^6 cells | 15.6 nmol | 310 U/mg protein | Dose-dependent effect | 4 µg/10^6 cells | 105 U/mg protein | 5.21 µg/10^6 cells | Dose-dependent effect | 4.3 µg/mL (≈ 9.34 µM) | 18.75 nmol | 5.65 U/mg protein | Dose-dependent effect | Dose-dependent effect | 4.8 µg/10^6 cells | Activity [20]: 58.5 nmol; Activity [21]: 2.96 µg/10^6 cells; Activity [22]: Dose-dependent effect; Activity [23]: Dose-dependent effect; Activity [24]: 45.77 nmol; Activity [25]: 3.4 U/mg protein; Activity [26]: 2.1 U/mg protein; Activity [27]: 6 U/mg protein; Activity [28]: 23.6 nmol; Activity [29]: 136 U/mg protein; Activity [30]: 2.9 U/mg protein; Activity [31]: Dose-dependent effect; Activity [32]: 6.2 µg/10^6 cells; Activity [33]: 3 U/mg protein; Activity [34]: 30.75 nmol; Activity [35]: 310 U/mg protein; Activity [36]: 4 U/mg protein
CCSc1ncnc2c1cnn2-c1nc(C)nc2sc3c(c12)-c1ccccc1CC3 | Dose-dependent effect | 4.32 µg/10^6 cells | 19.16 nmol | 3.6 U/mg protein | 1.82 µg/10^6 cells | 80 nmol | 3.1 µg/10^6 cells | 14.8 nmol | 385 U/mg protein | Dose-dependent effect | 3.8 µg/10^6 cells | 125 U/mg protein | 4 µg/10^6 cells | Dose-dependent effect | 3 µg/mL (≈ 6.97 µM) | 17 nmol | 4.25 U/mg protein | Dose-dependent effect | Dose-dependent effect | 3.61 µg/10^6 cells | Activity [20]: 60.5 nmol; Activity [21]: 2.76 µg/10^6 cells; Activity [22]: Dose-dependent effect; Activity [23]: Dose-dependent effect; Activity [24]: 55 nmol; Activity [25]: 2.9 U/mg protein; Activity [26]: 1.55 U/mg protein; Activity [27]: 5.6 U/mg protein; Activity [28]: 20.11 nmol; Activity [29]: 150 U/mg protein; Activity [30]: 2.2 U/mg protein; Activity [31]: Dose-dependent effect; Activity [32]: 5.5 µg/10^6 cells; Activity [33]: 1.76 U/mg protein; Activity [34]: 35 nmol; Activity [35]: 360 U/mg protein; Activity [36]: 3 U/mg protein
